Source: ChEMBL document CHEMBL1133186, “A new class of HIV-1 integrase inhibitors: the 3,3,3', 3'-tetramethyl-1,1'-spirobi(indan)-5,5',6,6'-tetrol family” (J Med Chem, 2000)
Active and inactive are the calls of the source. No cut-off for these calls is given here.

Key:
[1] = HeLa cell cytotoxicity by MTT cytotoxicity assay; format: cell-based; details: human, HeLa cells; read-out: LD50 (the source's name)
In short: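 HeLa cells in culture exposed to a range of compound concentrations; viability read by MTT assay.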

[2] = tested on: Molluscum contagiosum virus; test: DNA relaxation activity tested by the inhibition of the Type 1B topoisomerase of molluscum contagiosum virus (MCV); format: functional
In short: (§1)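 Type 1B topoisomerase of molluscum contagiosum virus tested as a counterscreen. Supercoiled DNA relaxation was analysed on gels.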

[3] = tested on: Human immunodeficiency virus 1; test: In vitro integration activity provided by preintegration complexes isolated from HIV-infected cells; format: functional
In short: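 Preintegration complexes were made with biologically inactivated HIV-based vectors and isolated from infected cells. They integrate their endogenously synthesized viral cDNA into an added target DNA, read out by microtiter plate assay over a range of compound concentrations.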

[4] = biological target: T1, Topoiomerase 1B (Molluscum contagiosum virus subtype 1) (UniProt Q98254); test: (§2) DNA cleavage and religation activity as inhibition of type 1B topoisomerase of molluscum contagiosum virus (MCV); format: functional
T1 sequence (whole entry): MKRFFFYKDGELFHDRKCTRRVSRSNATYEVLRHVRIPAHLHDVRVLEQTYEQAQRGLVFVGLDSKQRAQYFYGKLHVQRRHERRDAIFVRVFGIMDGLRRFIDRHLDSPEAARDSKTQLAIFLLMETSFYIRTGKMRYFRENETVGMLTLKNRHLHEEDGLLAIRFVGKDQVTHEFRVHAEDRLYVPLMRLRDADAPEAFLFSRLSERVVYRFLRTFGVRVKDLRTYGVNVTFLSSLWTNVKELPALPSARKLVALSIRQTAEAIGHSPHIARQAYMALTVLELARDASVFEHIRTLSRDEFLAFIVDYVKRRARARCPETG
In short: (§3)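 Type 1B topoisomerase of molluscum contagiosum virus tested as a counterscreen in a microtiter plate format that reads out DNA cleavage and religation.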

[5] = tested on: Molluscum contagiosum virus; test: DNA relaxation activity tested by the inhibition of the type 1B topoisomerase of molluscum contagiosum virus (MCV) at a concentration of 200 uM; NA is Not Active.; format: functional
In short: (§4)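 MCV type 1B topoisomerase counterscreen reading DNA relaxation, with products analysed on gels.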

[6] = tested on: Molluscum contagiosum virus; test: DNA cleavage and religation activity tested by the inhibition of the type 1B topoisomerase of molluscum contagiosum virus (MCV) at a concentration of 200 uM; NA is Not Active.; format: functional
In short: (§5)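 MCV type 1B topoisomerase counterscreen in microtiter plate format, reading DNA cleavage and religation; compounds tested up to 200 uM.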

[7] = tested on: Integrase (Human immunodeficiency virus 1); test: Compound was tested in vitro against strand -transfer (ST) activity in the presence of Mg2+ as the cationic cofactor at a concentration of 200 uM; NA is Not Active.
[8] = tested on: Integrase (Human immunodeficiency virus 1); test: Tested in vitro against strand -transfer (ST) activity in the presence of Mg2+ as the cationic cofactor
[9] = tested on: Integrase (Human immunodeficiency virus 1); test: Inhibition of strand -transfer (ST) activity in the presence of Mn2+
[10] = tested on: Integrase (Human immunodeficiency virus 1); test: Inhibition of 3'-processing (TC) in the presence of Mn2+ in vitro
[11] = tested on: Integrase (Human immunodeficiency virus 1); test: Compound was tested in vitro against strand -transfer (ST) activity in the presence of Mn2+ at a concentration of 200 uM; NA is Not Active.
[12] = tested on: Integrase (Human immunodeficiency virus 1); test: Compound was tested in vitro against 3'-processing (TC) in the presence of Mn2+ at a concentration of 200 uM; Na is Not Active.
[13] = biological target: T2, Topoiomerase 1B (Molluscum contagiosum virus subtype 1, UniProt Q98254); test: as §2; format: functional; in short: as §3
T2 sequence (Q98254 whole entry): T1 sequence (whole entry)

[14] = tested on: Molluscum contagiosum virus; test: DNA relaxation activity tested by the inhibition of the type 1B topoisomerase of molluscum contagiosum virus (MCV)at a concentration of 500 uM; NA is Not Active.; format: functional, organism-based; in short: as §4
[15] = tested on: Molluscum contagiosum virus; test: DNA cleavage and religation activity tested by the inhibition of the type 1B topoisomerase of molluscum contagiosum virus (MCV)at a concentration of 200 uM; NA is Not Active.; format: functional; in short: as §5
[16] = tested on: Integrase (Human immunodeficiency virus 1); test: Compound was tested in vitro against 3''-processing (TC) in the presence of Mn2+ at a concentration of 200 uM; NA is Not Active.
[17] = tested on: Molluscum contagiosum virus; test: DNA relaxation activity tested by the inhibition of the type 1B topoisomerase of molluscum contagiosum virus (MCV)at a concentration of 200 uM; NA is Not Active.; format: functional, organism-based; in short: as §1

| SMILES | CC50 [1] | IC50 [3] | inhibition [4] | inhibition [2] | also measured |
| --- | --- | --- | --- | --- | --- |
| CC1(C)CC2(CC(C)(C)c3cc(OS(=O)(=O)O)c(OS(=O)(=O)O)cc32)c2cc(OS(=O)(=O)O)c(OS(=O)(=O)O)cc21 | 134 µM | > 80 µM | inactive | – | IC50 [2]: 123 µM |
| CC1(C)CC2(CC(C)(C)c3cc(Br)c(O)cc32)c2cc(O)c(Br)cc21 | 4 µM | > 80 µM | – | – | Inhibition of DNA relaxation [5]: inactive; Inhibition of DNA cleavage and religation [6]: inactive; NA [7]: inactive |
| CC1(C)CC2(CC(C)(C)c3cc(O)c(O)cc32)c2cc(O)c(O)cc21 | 65 µM | > 80 µM | inactive | inactive | – |
| CC1(C)CC2(CC(C)(C)c3ccc(OS(=O)(=O)O)cc32)c2cc(OS(=O)(=O)O)ccc21 | > 400 µM | > 80 µM | inactive | – | – |
| CC1(C)CC2(CC(C)(C)c3cc([N+](=O)[O-])c(O)c([N+](=O)[O-])c32)c2cc(O)c([N+](=O)[O-])cc21 (stereo not drawn) | 41 µM | > 80 µM | inactive | – | IC50 [2]: 200 µM |
| CC1(C)CC2(CC(C)(C)c3cc([N+](=O)[O-])c(O)cc32)c2cc(O)c([N+](=O)[O-])cc21 | 198 µM | > 80 µM | inactive | inactive | inhibition [8]: inactive; inhibition [9]: inactive; inhibition [10]: inactive |
| CC1(C)CC2(CC(C)(C)c3cc(I)c(O)cc32)c2cc(O)c(I)cc21 | < 20 µM | > 80 µM | – | – | Inhibition of DNA relaxation [5]: inactive; Inhibition of DNA cleavage and religation [6]: inactive; NA [7]: inactive |
| CC1(C)CC2(CC(C)(C)c3cc(Br)c(OS(=O)(=O)O)cc32)c2cc(OS(=O)(=O)O)c(Br)cc21 | 50 µM | > 80 µM | inactive | – | inhibition [8]: inactive; inhibition [9]: inactive; inhibition [10]: inactive |
| Cc1cc2c(cc1O)C1(CC2(C)C)CC(C)(C)c2cc(C)c(O)cc21 | 10 µM | > 80 µM | – | – | Inhibition of DNA relaxation [5]: inactive; NA [11]: inactive; NA [12]: inactive; Inhibition of DNA cleavage and religation [6]: inactive; NA [7]: inactive |
| CC1(C)CC2(CC(C)(C)c3c(Br)c(OS(=O)(=O)O)c(OS(=O)(=O)O)c(Br)c32)c2c(Br)c(OS(=O)(=O)O)c(OS(=O)(=O)O)c(Br)c21 | 207 µM | > 80 µM | – | – | IC50 [13]: 75 µM |
| CC1(C)CC2(CC(C)(C)c3cc(S(=O)(=O)O)c(O)cc32)c2cc(O)c(S(=O)(=O)O)cc21 | > 600 µM | > 80 µM | inactive | inactive | inhibition [9]: inactive; inhibition [10]: inactive |
| CC1(C)CC2(CC(C)(C)c3ccc(O)c(NC(N)=O)c32)c2cc(O)c(NC(N)=O)cc21 (stereo not drawn) | 60 µM | > 80 µM | – | – | Inhibition of DNA relaxation [5]: inactive; Inhibition of DNA cleavage and religation [6]: inactive |
| CC1(C)CC2(CC(C)(C)c3c(Br)c(O)c(O)c(Br)c32)c2c(Br)c(O)c(O)c(Br)c21 | 18 µM | > 80 µM | – | inactive | IC50 [13]: 50 µM |
| CC1(C)CC2(CC(C)(C)c3cc(C=O)c(O)cc32)c2cc(O)c(C=O)cc21 | 4 µM | > 80 µM | inactive | – | – |
| CC1(C)CC2(CC(C)(C)c3ccc(O)cc32)c2cc(O)ccc21 | < 20 µM | > 80 µM | – | – | NA [14]: inactive; NA [15]: inactive |
| CC1(C)CC2(CC(C)(C)c3ccc(O)c(N)c32)c2cc(O)c(N)cc21 (stereo not drawn) | 3 µM | > 80 µM | inactive | inactive | inhibition [8]: inactive; inhibition [9]: inactive; inhibition [10]: inactive |
| CC1(C)CC2(CC(C)(C)c3ccc(O)c([N+](=O)[O-])c32)c2cc(O)c([N+](=O)[O-])cc21 (stereo not drawn) | 41 µM | > 80 µM | inactive | inactive | – |
| CC1(C)CC2(CC(C)(C)c3cc(NC(N)=O)c(O)cc32)c2cc(O)c(NC(N)=O)cc21 | 53 µM | > 80 µM | – | – | NA [16]: inactive; NA [11]: inactive; NA [7]: inactive; NA [17]: inactive; NA [15]: inactive |
| CC1(C)CC2(CC(C)(C)c3cc(N)c(O)cc32)c2cc(O)c(N)cc21 | 47 µM | > 80 µM | inactive | inactive | inhibition [9]: inactive; inhibition [10]: inactive |
